Experimental data taken from ChEMBL document CHEMBL1671647, “In vitro activity of LK-157, a novel tricyclic carbapenem as broad-spectrum {beta}-lactamase inhibitor” (Antimicrob Agents Chemother, 2009).
Values after ≈ are worked out from the molar mass of the structure shown.

Columns and labels:
Moraxella catarrhalis = assay: Antibacterial activity against Moraxella catarrhalis by broth microdilution method; type: functional
Outline: (§1)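 Broth microdilution MICs per CLSI against clinical and ATCC isolates; stocks in distilled water, diluted with water or Mueller-Hinton broth, drug weights corrected for salt forms. Twofold series from 256 to 0.125 μg/ml or 25.6 to 0.0125 μg/ml. Inoculum 5 × 10^5 CFU/ml (final) by direct colony suspension. β-Lactamase inhibitors, when combined with a β-lactam, held constant at 4 μg/ml.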

[1] = Inhibition of Enterobacter cloacae Beta-lactamase AmpC
Outline: (§2)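 Purified β-lactamase (final 0.25 μg/ml) was preincubated with inhibitor for 10 min at 37°C in […] phosphate, pH 7, with 10% DMSO final. Prewarmed nitrocefin was then added (final […] as printed). A490 was read every 30 s for 10 min at 37°C to give initial rates. IC50 was fitted by sigmoidal nonlinear regression, from at least two independent experiments, with 95% CI.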

Citrobacter freundii = assay: Antibacterial activity against Citrobacter freundii by broth microdilution method; type: functional; outline: as §1
Staphylococcus aureus [2] = assay: Antibacterial activity against methicillin-resistant Staphylococcus aureus by broth microdilution method; type: functional
Outline: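 CLSI broth microdilution MIC against clinical isolates. In β-lactam combinations the inhibitor was held constant at 4 μg/ml. Inoculum was prepared by direct colony suspension, final 5 × 10^5 CFU/ml.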

Escherichia coli = assay: Antibacterial activity against Escherichia coli by broth microdilution method; type: functional; outline: as §1
Pseudomonas aeruginosa = assay: Antibacterial activity against Pseudomonas aeruginosa by broth microdilution method; type: functional; outline: as §1
[3] = Inhibition of Beta-lactamase TEM-1; outline: as §2
Enterobacter cloacae = assay: Antibacterial activity against Enterobacter cloacae by broth microdilution method; type: functional; outline: as §1
Klebsiella sp. = assay: Antibacterial activity against Klebsiella sp. by broth microdilution method; type: functional; outline: as §1
[4] = Inhibition of Klebsiella pneumoniae Beta-lactamase SHV-1; outline: as §2
Enterococcus sp. = assay: Antibacterial activity against Enterococcus sp. by broth microdilution method; type: functional; outline: as §1
Staphylococcus aureus [5] = assay: Antibacterial activity against methicillin-susceptible Staphylococcus aureus by broth microdilution method; type: functional; outline: as §1

SMILES	MIC50 (Moraxella catarrhalis) [mg/L]	MIC90 (Moraxella catarrhalis) [mg/L]	IC50 [1] [µM]	MIC (Citrobacter freundii) [mg/L]	MIC50 (Staphylococcus aureus [2]) [mg/L]	MIC90 (Staphylococcus aureus [2]) [mg/L]	MIC (Escherichia coli) [mg/L]	MIC50 (Escherichia coli) [mg/L]	MIC90 (Escherichia coli) [mg/L]	MIC (Pseudomonas aeruginosa) [mg/L]	IC50 [3] [µM]	MIC (Enterobacter cloacae) [mg/L]	MIC50 (Enterobacter cloacae) [mg/L]	MIC90 (Enterobacter cloacae) [mg/L]	MIC (Klebsiella sp.) [mg/L]	MIC50 (Klebsiella sp.) [mg/L]	MIC90 (Klebsiella sp.) [mg/L]	IC50 [4] [µM]	MIC (Enterococcus sp.) [mg/L]	MIC (Staphylococcus aureus [5]) [mg/L]
C/C=C1/C(=O)N2C(C(=O)O)=C3[C@@H](OC)CCC[C@@H]3[C@H]12	0.8 (≈ 3.04 µM)	0.8 (≈ 3.04 µM)	0.062	> 25.6	> 256	> 256	> 25.6	> 25.6	> 25.6	> 25.6	0.055	> 25.6	> 25.6	> 25.6	6.4 (≈ 24.3 µM)	> 25.6	> 25.6	0.151	> 25.6	0.8 (≈ 3.04 µM)
O=C(O)[C@H]1/C(=C/CO)O[C@@H]2CC(=O)N21 [CLAVULANIC ACID]	–	–	136	–	–	–	–	–	–	–	0.03	–	–	–	–	–	–	0.028	–	–
CC1(C)[C@H](C(=O)O)N2C(=O)C[C@H]2S1(=O)=O [SULBACTAM]	–	–	11.9	–	–	–	–	–	–	–	1.06	–	–	–	–	–	–	3.96	–	–
C[C@]1(Cn2ccnn2)[C@H](C(=O)O)N2C(=O)C[C@H]2S1(=O)=O [TAZOBACTAM]	–	–	1.76	–	–	–	–	–	–	–	0.014	–	–	–	–	–	–	–	–	–
